Test results reported in ChEMBL document CHEMBL4665823, “Assessing the Perturbing Effects of Drugs on Lipid Bilayers Using Gramicidin Channel-Based In Silico and In Vitro Assays” (J Med Chem, 2020).
The source made the active and inactive calls. The calls are words filed in the database; no cut-off is given here.

Tests used:
[1] = system: Lipid bilayer; assay: Induction of membrane perturbation in DC22:1PC LUV bilayer assessed as fluorescence quench rate by measuring gramicidin mixture monomer to dimer equilibrium at 1800 uM by fluorescence quenching assay
How it was run: (§1)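 ANTS-loaded (25 mM) DC22:1PC LUVs with gD at gramicidin:lipid 1:2000, rehydrated to 10 mM lipid, 3 h equilibration, 1 min sonication. Drug-exposed vesicles were incubated ≥10 min at 25 °C in the dark, then mixed by stopped-flow with Tl+ quench buffer (50 mM TlNO3, pH 7). Fluorescence (ex 352, em >450 nm) was fitted to a stretched exponential; rate given relative to drug-free control.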

[2] = system: Lipid bilayer; assay: Induction of membrane perturbation in DC18:1PC LUV bilayer assessed as fluorescence quench rate by measuring gramicidin mixture monomer to dimer equilibrium at 1800 uM by fluorescence quenching assay
How it was run: (§2)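 DC18:1PC LUVs (gramicidin mixture gD:lipid 1:40,000) loaded with 25 mM ANTS at 10 mM lipid, equilibrated 3 h at room temperature, sonicated 1 min, about 130 nm diameter. Drug added; samples held ≥10 min at 25 °C in the dark, then stopped-flow mixed with 50 mM TlNO3/94 mM NaNO3/10 mM HEPES, pH 7. Ex 352 nm, em >450 nm; quench rate from stretched-exponential fit.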

[3] = system: Lipid bilayer; assay: Induction of membrane perturbation in DC20:1PC LUV bilayer assessed as fluorescence quench rate by measuring gramicidin mixture monomer to dimer equilibrium at 1800 uM by fluorescence quenching assay
[4] = system: Lipid bilayer; assay: Induction of membrane perturbation in DC22:1PC LUV bilayer assessed as effect on potential of mean force by measuring reduction in deltaG for gramicidin mixture monomer to dimer and pure gramicidin-bilayer by fluorescence quenching assay
[5] = system: Lipid bilayer; assay: Induction of membrane perturbation in DC22:1PC LUV bilayer assessed as change in deltaG for gramicidin mixture monomer to dimer by fluorescence quenching assay (reference value: 0 kcal/mol)
[6] = system: Lipid bilayer; assay: Induction of membrane perturbation in DC22:1PC LUV bilayer assessed as change in deltaG for pure gramicidin monomer to dimer by fluorescence quenching assay (reference value: 0 kcal/mol)
[7] = system: Lipid bilayer; assay: Induction of membrane perturbation in DC22:1PC LUV bilayer assessed as fluorescence quench rate by measuring increase in R(drug)/R(control) ratio by fluorescence quenching assay; how it was run: as §1
[8] = system: Lipid bilayer; assay: Induction of membrane perturbation in DC20:1PC LUV bilayer assessed as fluorescence quench rate by measuring gramicidin mixture monomer to dimer equilibrium at 10 uM by fluorescence quenching assay
[9] = system: Lipid bilayer; assay: Induction of membrane perturbation in DC18:1PC LUV bilayer assessed as fluorescence quench rate by measuring gramicidin mixture monomer to dimer equilibrium at 10 uM by fluorescence quenching assay; how it was run: as §2
[10] = system: Lipid bilayer; assay: Induction of membrane perturbation in DC22:1PC LUV bilayer assessed as fluorescence quench rate by measuring gramicidin mixture monomer to dimer equilibrium at 10 uM by fluorescence quenching assay; how it was run: as §1
[11] = system: Lipid bilayer; assay: Induction of membrane perturbation in DC18:1PC LUV bilayer assessed as fluorescence quench rate by measuring gramicidin mixture monomer to dimer equilibrium at 100 uM by fluorescence quenching assay
[12] = system: Lipid bilayer; assay: Induction of membrane perturbation in DC20:1PC LUV bilayer assessed as fluorescence quench rate by measuring gramicidin mixture monomer to dimer equilibrium at 100 uM by fluorescence quenching assay
[13] = system: Lipid bilayer; assay: Induction of membrane perturbation in DC22:1PC LUV bilayer assessed as fluorescence quench rate by measuring gramicidin mixture monomer to dimer equilibrium at 100 uM by fluorescence quenching assay
[14] = system: Lipid bilayer; assay: Induction of membrane perturbation in DC18:1PC LUV bilayer assessed as effect on potential of mean force by measuring reduction in deltaG for gramicidin mixture monomer to dimer and pure gramicidin-bilayer by fluorescence quenching assay
[15] = system: Lipid bilayer; assay: Induction of membrane perturbation in DC22:1PC LUV bilayer assessed as effect on potential of mean force by measuring increase in deltaG for gramicidin mixture monomer to dimer and pure gramicidin-bilayer by fluorescence quenching assay
How it was run: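 ΔΔG(monomer↔dimer) was derived from Tl+/ANTS quench-rate ratios in DC22:1PC LUVs at 1:2000 gramicidin:lipid. Ratios were adjusted for estimated bilayer drug mole fraction and extrapolated linearly to a drug:lipid ratio of 0.084, matching the coarse-grained simulations. Stopped-flow was run at 25 °C.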

[16] = system: Lipid bilayer; assay: Induction of membrane perturbation in DC22:1PC LUV bilayer assessed as fluorescence quench rate by measuring increase in R(drug)/R(control) ratio at gD:lipid molar ratio of > 1:400 in presence of 10 mol % cholesterol by fluorescence quenching assay
How it was run: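 Cholesterol added at 10 mol % before LUV formation; DC22:1PC vesicles made with gD:lipid molar ratios between 1:200 and 1:2000, ANTS-loaded. Tl+ influx was followed by stopped-flow fluorescence quench at 25 °C (ex 352 nm, em >450 nm), and traces were fitted to a stretched exponential.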

[17] = system: Lipid bilayer; assay: Induction of membrane perturbation in DC18:1PC LUV bilayer assessed as fluorescence quench rate by measuring gramicidin mixture monomer to dimer equilibrium at 300 uM by fluorescence quenching assay; how it was run: as §2
[18] = system: Lipid bilayer; assay: Induction of membrane perturbation in DC22:1PC LUV bilayer assessed as fluorescence quench rate by measuring gramicidin mixture monomer to dimer equilibrium at 300 uM by fluorescence quenching assay; how it was run: as §1
[19] = system: Lipid bilayer; assay: Induction of membrane perturbation in DC20:1PC LUV bilayer assessed as fluorescence quench rate by measuring gramicidin mixture monomer to dimer equilibrium at 300 uM by fluorescence quenching assay
[20] = system: Lipid bilayer; assay: Induction of membrane perturbation in DC22:1PC LUV bilayer assessed as fluorescence quench rate by measuring reduction in R(drug)/R(control) ratio by fluorescence quenching assay
[21] = system: Lipid bilayer; assay: Induction of membrane perturbation in DC18:1PC LUV bilayer assessed as fluorescence quench rate by measuring gramicidin mixture monomer to dimer equilibrium at 30000 uM by fluorescence quenching assay
[22] = system: Lipid bilayer; assay: Induction of membrane perturbation in DC20:1PC LUV bilayer assessed as fluorescence quench rate by measuring gramicidin mixture monomer to dimer equilibrium at 30000 uM by fluorescence quenching assay
[23] = system: Lipid bilayer; assay: Induction of membrane perturbation in DC22:1PC LUV bilayer assessed as fluorescence quench rate by measuring gramicidin mixture monomer to dimer equilibrium at 30000 uM by fluorescence quenching assay
[24] = system: Lipid bilayer; assay: Induction of membrane perturbation in DC20:1PC LUV bilayer assessed as fluorescence quench rate by measuring gramicidin mixture monomer to dimer equilibrium at 30 uM by fluorescence quenching assay
[25] = system: Lipid bilayer; assay: Induction of membrane perturbation in DC22:1PC LUV bilayer assessed as fluorescence quench rate by measuring gramicidin mixture monomer to dimer equilibrium at 30 uM by fluorescence quenching assay; how it was run: as §1
[26] = system: Lipid bilayer; assay: Induction of membrane perturbation in DC18:1PC LUV bilayer assessed as fluorescence quench rate by measuring gramicidin mixture monomer to dimer equilibrium at 30 uM by fluorescence quenching assay; how it was run: as §2

| SMILES | Activity [4] | deltaG [5] [kcal/mol] | deltaG [6] [kcal/mol] | Activity [7] | also measured |
| --- | --- | --- | --- | --- | --- |
| CCCCCCCCO | Active | -0.3 | -0.4 | Dose-dependent effect | Activity [1]: Active; Activity [2]: inactive; Activity [3]: inactive |
| CCCCCCCCCCCCOCCOCCOCCOCCOCCOCCO | Active | -1.5 | -1.4 | Dose-dependent effect | Activity [8]: inactive; Activity [9]: inactive; Activity [10]: Active |
| COc1cc(CNC(=O)CCCC/C=C/C(C)C)ccc1O | Active | -0.6 | -0.5 |  | Activity [11]: inactive; Activity [12]: inactive; Activity [13]: Active; Activity [14]: Active |
| CC(C)CCC[C@@H](C)[C@H]1CC[C@H]2[C@@H]3CC=C4C[C@@H](O)CC[C@]4(C)[C@H]3CC[C@]12C |  |  | 2.5 |  | Activity [15]: Active; Activity [16]: Active |
| CCCCCCCCCCCCOP(=O)([O-])OCC[N+](C)(C)C | Active | -0.5 | -0.5 | Dose-dependent effect | Activity [17]: inactive; Activity [18]: Active; Activity [19]: inactive |
| C1CCCCC1 |  | 0 | 0 |  | Activity [20]: Dose-dependent effect; Activity [21]: inactive; Activity [15]: Active; Activity [22]: inactive; Activity [23]: Active |
| CC(C)(C)CC(C)(C)c1ccc(OCCOCCOCCOCCOCCOCCOCCOCCOCCOCCO)cc1 | Active | -1.6 | -1.5 | Dose-dependent effect | Activity [24]: inactive; Activity [25]: Active; Activity [26]: inactive |
| Oc1ccc(/C=C/c2cc(O)cc(O)c2)cc1 | Active | -1.8 | -1.7 | Dose-dependent effect | Activity [24]: inactive; Activity [25]: Active; Activity [26]: inactive |
